Assay outcomes: PubChem, Broad Institute
S100A4 inh HTS – inhibitors of human S100A4 binding to myosin IIA peptide; S100A4/TAMRA-MyoIIA peptide fluorescence polarization; inhibition, % at 10.7 µM; 0.14% of 360,000 active; AID 652163;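 active means mean inhibition of at least 70% across replicates, with every replicate also reaching that level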
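assay system = human S100A4 monomer with TAMRA-labelled myosin IIA peptide | also added = labelled myosin peptide probe, 5 nM | incubation = 5 min between mix addition and reading | control set = DMSO and TFP controls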
RAD54 branch – blocks human RAD54 Holliday junction branch migration; Q92698; FAM/BHQ fluorescence; inhibition, % at 10.4 µM; AID 602329; 0.14% of 360,000 active;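 active means mean normalized replicate activity at least 40 and at least half of replicates scoring 40 or more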;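 further: 0% = median of neutral control wells and 100% = median of positive control wells; inhibitors cause a drop in the FAM fluorescence signal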
Target sequence (Q92698 whole entry, looked up): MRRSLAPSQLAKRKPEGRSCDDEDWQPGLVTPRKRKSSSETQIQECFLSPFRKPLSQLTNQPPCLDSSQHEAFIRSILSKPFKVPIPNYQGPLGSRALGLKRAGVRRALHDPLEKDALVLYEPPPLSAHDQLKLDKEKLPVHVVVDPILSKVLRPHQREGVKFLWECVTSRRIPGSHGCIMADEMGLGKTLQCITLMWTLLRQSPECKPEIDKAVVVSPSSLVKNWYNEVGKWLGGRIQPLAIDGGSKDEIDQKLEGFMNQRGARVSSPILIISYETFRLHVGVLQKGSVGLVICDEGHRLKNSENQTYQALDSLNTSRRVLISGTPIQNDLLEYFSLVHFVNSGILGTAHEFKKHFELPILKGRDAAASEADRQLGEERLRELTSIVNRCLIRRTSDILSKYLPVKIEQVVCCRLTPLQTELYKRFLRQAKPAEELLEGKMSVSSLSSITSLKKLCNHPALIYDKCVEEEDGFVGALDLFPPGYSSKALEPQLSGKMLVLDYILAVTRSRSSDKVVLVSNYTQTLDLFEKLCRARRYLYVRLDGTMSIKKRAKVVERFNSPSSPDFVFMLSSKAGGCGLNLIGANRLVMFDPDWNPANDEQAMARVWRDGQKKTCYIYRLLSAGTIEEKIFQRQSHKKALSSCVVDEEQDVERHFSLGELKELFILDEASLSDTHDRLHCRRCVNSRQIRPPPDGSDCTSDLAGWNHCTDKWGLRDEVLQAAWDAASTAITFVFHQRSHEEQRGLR
dFosB act – activators of mouse delta FosB homodimer; P13346; purified delta FosB, TAMRA-CDK5 oligo fluorescence polarization; percent of positive-control signal above neutral wells; activation, % at 25 µM; 0.99% of 340,000 active;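 active means mean activation above about 17%, with every replicate also reaching it, limit read from the data, passing the limit was not always enough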
SR-BI DiI inh – inhibitors of mouse SR-BI mediated HDL lipid uptake | inhibition, % at 12.5 µM | Q61009 | ldlA[mSR-BI] CHO cells, DiI-HDL uptake fluorescence, 3 h | 0.96% of 320,000 active;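 active means mean replicate inhibition of at least 70% and a set share of replicates each scoring 70 or more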;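 further: 0% = median of neutral control wells and 100% = median of positive control wells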
PvdQ inh – P. aeruginosa PvdQ acylase inhibition; purified PvdQ acylase, fluorescence plate reader; inhibition, % at 10 µM; 0.063% of 340,000 active; in the data active means inhibition above about 30%, passing the limit was not always enough;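 further: 0% = vehicle neutral wells and 100% = reference inhibitor wells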
SR-BI DiI-HDL act – SR-BI HDL lipid transfer activation; 0.096% of 320,000 active; AID 504775; activation, % at 12.5 µM; CHO ldlA[mSR-BI] cells, DiI-HDL uptake fluorescence, 3 h; 100 = double the neutral-control signal;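 active means mean replicate activation of at least 60% and every replicate at or above 60%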;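 further: 0% = median plate neutral-control signal and 100% = twice that signal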
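Test system: SR-BI-overexpressing, LDLR-lacking CHO cells; Medium: Ham's F12 with 0.5% BSA, HEPES 25 mM, pH 7.4; Schedule: 3 h, 37 °C; Technique: bottom-read fluorescence, 550/595 nm.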
Starred values were filed as active, the others as inactive; i = inactive; / = no result shown. This is a sample that favours compounds with a hit; in the whole collection about 1.6% have one here.

SMILES | S100A4 inh HTS | RAD54 branch | dFosB act | SR-BI DiI inh | PvdQ inh | SR-BI DiI-HDL act
COc1ccc(C2=NC(CO)(CO)CO2)cc1 | -2 | / | -2 | -8 | -13 | 8
NCCNc1ccc(C(=O)N2c3ccccc3Sc3ccccc32)cc1[N+](=O)[O-] | 4 | -4 | 54* | -11 | 2 | 11
O=C(N/N=C/c1ccccc1[N+](=O)[O-])c1ccc(COc2ccccc2-c2ccccc2)cc1 | / | 1 | -8 | 77* | -4 | -77
Cc1cc(=O)oc2c1ccc1oc(/C(=N/O)c3ccccc3)c(C)c12 | / | / | -11 | i | -14 | 516*
CCOc1cc(/C=N/NC(=O)CN2CCOCC2)ccc1OCc1ccccc1 | / | -1 | 4 | 9 | -4 | -9
COc1ccc(NC(=O)Nc2ccc3c(c2)CC(=O)N([C@H](C)CO)C[C@H](C)[C@H](CN(C)C(=O)NC(C)C)O3)cc1 | 13 | -1 | / | / | / | /
O=c1c(N=Nc2ccc(O)cc2)c(-c2ccccc2)[nH]n1-c1ccc([N+](=O)[O-])cc1 | -3 | 7 | -8 | 107* | -14 | -107
CC(C)c1nnc(NC(=O)c2ccc3c(c2)OCO3)s1 | -4 | / | -5 | 4 | -10 | -4
O=C(O)COc1ccc(/C=N/NC(=O)c2ccc(-c3csc(Nc4ccc(Cl)cc4)n3)cc2)cc1 | 1 | 3 | -11 | 74* | -10 | -74
COc1ccc(CN2CCc3ccc(NC(=O)CCc4ccccc4OC)cc3C2)c(O)c1 | 5 | 0 | 6 | 72* | -11 | -72
COc1cc2c(cc1OC)CN(c1ccc(-c3ccccc3OC)nn1)CC2 | / | 4 | -18 | 45 | -6 | -45
CCC(/C=C1\Sc2ccc(OC)cc2N1CC)=C\c1sc2ccc(OC)cc2[n+]1CCCS(=O)(=O)[O-] | 99* | 5 | 134* | -15 | -7 | 15
O=C(CCn1nc(-c2ccc(Cl)cc2)ccc1=O)NCCCN1CCCCCC1 | -5 | -18 | 7 | 73* | -12 | -73
CCc1cc2ccccc2nc1SCC(=O)Nc1cc(C)on1 | / | -1 | -5 | 21 | -18 | -21
CCOc1ccc(NC(=O)CC2C(=O)N(c3ccc(OC)cc3)C(=S)N2Cc2ccccn2)cc1 (centres undefined) | 6 | 8 | -4 | -7 | 0 | 7
CC(=O)N1C[C@@H]2[C@H](c3ccccc31)[C@@H](CO)N2C(=O)CC1CC1 | 7 | 0 | / | / | / | /
CCC(C)C(=O)Nc1nc(C)c(-c2csc(Nc3ccc(Cl)cc3)n2)s1 (centres undefined) | 3 | 0 | -5 | 78* | -5 | -78
Cc1cc2oc(C(=O)Nc3ccc(S(=O)(=O)Nc4ncccn4)cc3)c(C)c2cc1Cl | -26 | -2 | 0 | -18 | 0 | /
COc1ccccc1CNC(=O)C[C@H]1C=C[C@H](NC(C)=O)[C@H](CO)O1 | -7 | -1 | / | / | / | /
COc1ccc2c3c([nH]c2c1)[C@@H](CO)N(C(=O)CN(C)C)CC31CCN(Cc2ccccc2Cl)CC1 | 13 | / | / | / | / | /
CNC(=O)COC(=O)/C=C/c1cn(-c2ccccc2)nc1-c1ccc2c(c1)OCCO2 | -3 | / | -3 | -26 | 3 | 26
CC(C)=CC(=O)OCc1csc(CC(=O)Nc2ccccc2C)n1 | -3 | -5 | -9 | -5 | -9 | 5
CNC[C@H]1Oc2ccc(NC(=O)Nc3cccc4ccccc34)cc2C(=O)N([C@@H](C)CO)C[C@H]1C | -2 | 9 | / | / | / | /
O=C(c1ccccc1F)N1CC2(C1)[C@H](c1ccccc1)[C@H](CO)N2CC1CCCC1 | 8 | / | / | / | / | /
CCCNC(=S)Nc1cc2oc3ccccc3c2cc1OC | 1 | 5 | 1 | 89* | -7 | -89
SMILES | S100A4 inh HTS | RAD54 branch | dFosB act | SR-BI DiI inh | PvdQ inh | SR-BI DiI-HDL act
CCC(=O)Nc1ccc2c(c1)C(=O)N(C)[C@@H]1CC[C@H](CC(=O)NCCc3ccncc3)O[C@H]1CO2 | -6 | -5 | / | / | / | /
NS(=O)(=O)c1ccc(N/N=C/c2ccc(C(=O)O)cc2)c([N+](=O)[O-])c1 | 0 | 9 | 2 | -7 | -2 | 7
CCc1ccc(NC(=O)CSc2nnc(-c3n[nH]c4ccccc34)n2-c2ccccc2)cc1 | / | / | 9 | -1 | 3 | 1
Oc1ccc(Cl)cc1-c1cc(-c2ccccc2Cl)[nH]n1 | / | 8 | -7 | / | 9 | /
COc1ccc(N2CCC(CNC(=O)Nc3ccc(OC)cc3OC)C2)cc1 (centres undefined) | / | -1 | 5 | 96* | 15 | -96
COc1ccc(OC)c(CN2CCN(C(=O)c3cccc(S(=O)(=O)Nc4ccccc4OC)c3)CC2)c1 | -2 | / | -8 | 77* | 0 | -77
C[C@@H]1CN([C@@H](C)CO)C(=O)c2cc(C#CCc3ccccc3)cnc2O[C@@H]1CN(C)CC1CC1 | 121* | / | / | / | / | /
COc1ccc2c3c(n(C)c2c1)[C@@H](CO)N(C(=O)C1CCCC1)CC31CCN(CC2CCCC2)CC1 | 16 | / | / | / | / | /
COc1ccc(-c2csc(Nc3ccc(C)cn3)n2)cc1OC | 6 | 3 | 6 | 77* | -7 | -77
CC(/C=C/c1ccccc1)=N\NC(N)=S | / | 7 | -3 | 77* | -1 | -77
Cc1ccc2nc(NC(=O)/C=C/c3ccc4c(c3)OCO4)sc2c1 | / | 10 | -5 | 41 | 8 | -41
CN(C)CCNC(=O)/C(=C/c1ccc(-c2ccc(Cl)cc2Cl)o1)NC(=O)c1ccccc1 | / | / | 35* | -17 | -8 | 17
O=C(CNC(=O)Cn1cnc2sc3c(c2c1=O)CCCC3)NCc1ccccn1 | 3 | -3 | 1 | 8 | 3 | -8
Cc1cnc(C(=O)N2CCCC(N3CCN(c4ccccc4C)CC3)C2)cn1 (centres undefined) | -4 | -3 | -8 | -7 | -6 | 7
Cc1ccc(-c2cc(C(=O)Nc3cc(C)on3)c3ccccc3n2)cc1 | -5 | / | -3 | 74* | -18 | -74
O=C(C[C@@H]1CC[C@H](NC(=O)c2cccnc2)[C@H](CO)O1)NCc1ccncn1 | 4 | 6 | / | / | / | /
O=C(O)C1Nc2c(O)cc(Cl)c([N+](=O)[O-])c2C2C=CCC12 (centres undefined) | -9 | / | -12 | 83* | -5 | -83
CN1c2ccc(-c3cccc(F)c3)cc2[C@@H]2[C@@H](CCN2C(=O)c2ccccc2F)[C@H]1CO | 9 | -7 | / | / | / | /
C[C@@H]1CCCCO[C@H](CN(C)C(=O)c2ccccc2)[C@@H](C)CN([C@@H](C)CO)C(=O)c2cc(NS(=O)(=O)c3ccccc3)ccc2O1 | 0 | -6 | / | / | / | /
